The target in experiment [1] is Sigma non-opioid intracellular receptor 1 (Homo sapiens, UniProt Q99720). Nature of the experiment: Binding affinity to sigma 1 receptor. The gist of the method:
(§1)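 Guinea pig brain homogenate (about 75 µg protein) incubated with test compound, 2 nM [3H]-(+)-pentazocine (Kd 2.9 nM) in 50 mM Tris pH 7.4, 180 min at 37 °C. Nonspecific binding with 10 µM unlabeled (+)-pentazocine. Rapid filtration, water washes, solid scintillator counting. Ki by Cheng–Prusoff from six-concentration competition curves, triplicates, mean ± SEM of three experiments; single-point lines give inhibition at 1 µM.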

In experiment [2] the target is Sigma non-opioid intracellular receptor 1 (Cavia porcellus) (UniProt Q60492). Nature of the experiment: Displacement of [3H](+)-pentazocine from sigma 1 receptor in guinea pig brain membrane at 1 uM by scintillation analysis. It counts as cell membranes. The gist of the method:
as §1
A general note: Displacement assays read how much labelled ligand stays bound in the presence of the test substance.

Another experiment concerns RT-4. Briefly: Cytotoxicity against human RT4 cells after 96 hrs by crystal violet staining. It counts as functional, cell-based. As to conditions: RT-4, 96 h. The procedure, abridged:
(§2)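 Human tumour lines from DSMZ given a 20 µM primary screen for 96 h at 37 °C. Those cutting growth >50% versus untreated controls were then tested at 5 serial dilutions (DMSO stocks) for 96 h. Remaining cell density read by crystal violet staining. IC50 from least-squares dose-response fit using concentrations giving T/C 10–90%.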

The next experiment deals with DAN-G. Briefly: Cytotoxicity against human DAN-G cells after 96 hrs by crystal violet staining. It counts as functional, cell-based. The procedure, abridged: as §2
Experiment [3] can be described thus: Cytotoxicity against human LCLC-103H cells after 96 hrs by crystal violet staining. It counts as functional, cell-based. The procedure, abridged: as §2
In the next experiment the test system is MCF7. Briefly: Cytotoxicity against human MCF7 cells after 96 hrs by crystal violet staining. It counts as functional, cell-based. As to conditions: MCF7, 96 h. The procedure, abridged: as §2
Another experiment concerns 5637. Briefly: Cytotoxicity against human 5637 cells after 96 hrs by crystal violet staining. It counts as functional, cell-based. As to conditions: Homo sapiens, 5637, 96 h. The procedure, abridged:
as §2

Another experiment has as its system A-427. Nature of the experiment: Cytotoxicity against human A427 cells after 96 hrs by crystal violet staining. It counts as functional, cell-based. The following applies: A-427, 96 h. The gist of the method: as §2
The species entered for another experiment is Rattus norvegicus. Briefly: Displacement of [3H]1,3-ditolylguanine from sigma 2 receptor in rat liver membrane by solid scintillation analysis at 1 uM. It counts as cell membranes.
The nature of experiment [4]: Displacement of [3H]1,3-ditolylguanine from sigma 2 receptor in rat liver membrane by solid scintillation analysis. The format is cell membranes.
Experiment [5] in a line: Selectivity ratio of IC50 for sigma 2 receptor in rat liver membrane to IC50 for sigma 1 receptor in guinea pig brain membrane. The format is cell membranes.
Experiment [6] addresses Sigma non-opioid intracellular receptor 1 (Cavia porcellus, UniProt Q60492). Briefly: Displacement of [3H](+)-pentazocine from sigma 1 receptor in guinea pig brain membrane by scintillation analysis. It counts as cell membranes.
A short description of experiment [7]: Selectivity for sigma 2 receptor in rat liver membrane over sigma 1 receptor in guinea pig brain membrane. The format is cell membranes.

SMILES strings stand for the structures.

This note sets out measurements from ChEMBL document CHEMBL1153319, “Dancing of the second aromatic residue around the 6,8-diazabicyclo[3.2.2]nonane framework: influence on sigma receptor affinity and cytotoxicity” (J Med Chem, 2009).

Sigma non-opioid intracellular receptor 1 (Cavia porcellus, UniProt Q60492), sequence (Q60492 whole entry): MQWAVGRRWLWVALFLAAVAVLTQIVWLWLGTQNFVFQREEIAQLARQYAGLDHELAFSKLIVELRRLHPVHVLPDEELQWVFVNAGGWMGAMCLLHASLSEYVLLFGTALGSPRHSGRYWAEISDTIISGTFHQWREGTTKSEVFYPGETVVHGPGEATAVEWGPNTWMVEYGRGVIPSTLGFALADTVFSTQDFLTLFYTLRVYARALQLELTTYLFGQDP
Sigma non-opioid intracellular receptor 1 (Cavia porcellus), sequence (Q60492 whole entry): as above
Sigma non-opioid intracellular receptor 1 (Homo sapiens, UniProt Q99720), sequence (Q99720 whole entry): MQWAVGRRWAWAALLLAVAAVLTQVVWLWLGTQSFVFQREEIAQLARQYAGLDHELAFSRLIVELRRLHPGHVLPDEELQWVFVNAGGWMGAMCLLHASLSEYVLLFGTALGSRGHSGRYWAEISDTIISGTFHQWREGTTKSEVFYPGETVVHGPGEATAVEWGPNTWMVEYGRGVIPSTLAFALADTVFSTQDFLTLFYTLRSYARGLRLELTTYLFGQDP

By Ki is commonly meant a dissociation constant, usually derived from enzyme kinetics or from competition with a known ligand. Higher therefore signals weaker binding. Molecule `COc1ccc(CN2CC3CCC(=O)C2CN3Cc2ccccc2)cc1` (centres undefined) yielded a Ki in experiment [1] of 0.053 µM.
What is called IC50 is the concentration at which inhibition is half-maximal. Read a high IC50 as weaker potency. On to `CCCN1CC2C(=O)C[C@@H](c3ccccc3)C1CN2Cc1ccc(OC)cc1` (some centres undefined), for which the values for the Activity (in experiment [2]; in the experiment filed under Rattus norvegicus) were 40% and 11%, respectively. Moreover, the IC50 (in the experiment with RT-4; with DAN-G; in experiment [3]; in the experiment on MCF7; with 5637; in the experiment on A-427) was greater than 20 µM each time.
On to `C=CCN1C[C@H]2/C(=C\c3ccccc3)CC[C@@H]1CN2Cc1ccc(OC)cc1`, for which the IC50 in the experiment on RT-4 turned out to be 14.1 µM; in the experiment on DAN-G it was 9.82 µM; in [3] it was 17.8 µM; in the experiment on MCF7, 7.25 µM; in the experiment with 5637, 10.9 µM; with A-427 it was 3.93 µM. Also, the results for the Ki in [4] and in experiment [6] were 0.566 µM and 0.104 µM, respectively. In addition, the Ratio IC50 in experiment [5] turned out to be 5.
With `C=CCN1C[C@H]2c3[nH]c4ccc(OC)cc4c3C[C@@H]1CN2Cc1ccc(OC)cc1`, the Activity in experiment [2] is 37%; in the experiment listed under Rattus norvegicus, 44%. Besides, the IC50 was greater than 20 µM with RT-4; greater than 20 µM in the experiment on DAN-G; greater than 20 µM in experiment [3]; greater than 20 µM with MCF7; 16.1 µM in the experiment on 5637; 15.4 µM in the experiment with A-427.
As for `C=CCN1CC2[C@@H](O)CCC1CN2Cc1ccc(OC)cc1` (some centres undefined), the Ki in [1] is 2.24 µM.
`COc1ccc(CN2C[C@@H]3[C@@H](c4ccccc4)CC(=O)[C@H]2CN3Cc2ccccc2)cc1`: the Activity in experiment [2] stood at 8%; in the experiment listed under Rattus norvegicus it was 0%. The IC50 (in the experiment on DAN-G; in [3]) was greater than 20 µM each time.
`C=CCN1C[C@@H]2[C@H](Oc3ccccc3)CC[C@H]1CN2Cc1ccc(OC)cc1`: the IC50 in the experiment on RT-4 is 19.1 µM; in the experiment on DAN-G it was 15.8 µM; in experiment [3], greater than 20 µM; in the experiment on MCF7 it was 12.7 µM; with 5637, 14 µM; in the experiment on A-427, 5.95 µM. Besides, the Ki came out at 0.479 µM in [4] and 2.12 µM in experiment [6]. Moreover, the fold change (FC) in experiment [7] stood at 5.
As to `COc1ccc(CN2C[C@H]3C(c4ccccc4)CC(=O)[C@@H]2CN3Cc2ccccc2)cc1` (single isomer, unassigned; form 2), the figures for the Activity (in experiment [2]; in the experiment filed under Rattus norvegicus) were 14% and 0%, respectively.
On to `C=CCN1C[C@@H]2[C@H](Oc3ccccc3)CC[C@H]1CN2Cc1ccc(OC)cc1OC`, for which the IC50 in the experiment with RT-4 was 15.3 µM; in the experiment with DAN-G, 12.5 µM; in [3] it was greater than 20 µM; with MCF7, 9.11 µM; with 5637 it was 11.7 µM; in the experiment on A-427, 7.09 µM. For the same molecule, the inhibition constant Ki in experiment [4] was determined as 0.469 µM; in experiment [6] it was 4.05 µM. Besides, in experiment [7], the fold change (FC) is 5.
With `C=CCN1C[C@H]2[C@H](OCc3ccccc3)CC[C@@H]1CN2Cc1ccc(OC)cc1`, the IC50 in the experiment with RT-4 stood at 14.3 µM; with DAN-G, 12.7 µM; in experiment [3], 19.9 µM; in the experiment with MCF7, 9.13 µM; in the experiment with 5637, 11.2 µM; in the experiment with A-427, 4.61 µM. For the same molecule, the results for the Ki in [4] and in experiment [6] were 6.46 µM and 0.091 µM, respectively. For the same molecule, in experiment [5], the Ratio IC50 came out at 70.
With `CCCN1CC2C(=O)C[C@H](c3ccccc3)C1CN2Cc1ccc(OC)cc1` (some centres undefined), the Activity came to 3% in experiment [2] and 10% in the experiment filed under Rattus norvegicus. The IC50 (with RT-4; in the experiment on DAN-G; in [3]) was greater than 20 µM each time.
Turning to `C=CCN1C[C@H]2N(Cc3ccc(OC)cc3)C[C@@H]1CC[C@]21Cc2ccccc2CO1`, the results for the Activity (in [2]; in the experiment filed under Rattus norvegicus) were 36% and 58%, respectively.
For the molecule `C=CCN1C[C@H]2c3[nH]c4ccccc4c3C[C@@H]1CN2Cc1ccc(OC)cc1`, the Activity in [2] came to 7%; in the experiment filed under Rattus norvegicus, 0%. Moreover, the IC50 (in the experiment with RT-4; in [3]) was greater than 20 µM each time.
On to `C=CCN1C[C@H]2c3[nH]c4ccc(OC)cc4c3C[C@@H]1CN2Cc1ccc(OC)cc1OC`, for which the Activity in experiment [2] is 0%. For the same molecule, the IC50 amounted to 11.1 µM in the experiment with RT-4; 7.12 µM in the experiment on DAN-G; 8.57 µM in [3]; 11.4 µM in the experiment on MCF7; 16.6 µM in the experiment on 5637; 6.28 µM in the experiment on A-427. Besides, the Ki in experiment [4] amounted to 10.2 µM.
In [1], `C=CCN1CC2C(=O)CCC1CN2Cc1ccc(OC)cc1` (centres undefined) displayed a Ki of 1.6 µM.
For the molecule `C=CCN1C[C@H]2[C@@H](OCc3ccccc3)CC[C@@H]1CN2Cc1ccc(OC)cc1OC`, the Activity in [2] is 13%. Also, the IC50 with RT-4 was 5.87 µM; in the experiment on DAN-G, 5.89 µM; in experiment [3] it was 8.67 µM; in the experiment with MCF7, 5.85 µM; in the experiment on 5637, 7.66 µM; with A-427, 3.53 µM. The molecule also registered a Ki in experiment [4] of 2.81 µM.
In the case of `C=CCN1C[C@@H]2c3[nH]c4ccc(OC)cc4c3C[C@H]1CN2Cc1ccc(OC)cc1`, the IC50 was greater than 20 µM in the experiment on RT-4; greater than 20 µM in the experiment on DAN-G; greater than 20 µM in [3]; 25.5 µM in the experiment on MCF7; 10.8 µM in the experiment with 5637; 13.2 µM with A-427. Also, in [6], the Ki was 10.5 µM. The same molecule yielded an Activity in the experiment listed under Rattus norvegicus of 0%.
For the molecule `COc1ccc(CN2C[C@@H]3[C@H](c4ccccc4)CC(=O)[C@H]2CN3Cc2ccccc2)cc1`, the Activity in [2] amounted to 17%; in the experiment listed under Rattus norvegicus it was 0%. Moreover, the IC50 in the experiment on RT-4 was 20.5 µM; with DAN-G it was 16.1 µM; in [3], greater than 20 µM; in the experiment with MCF7, 19.4 µM; in the experiment on 5637, 18.3 µM; with A-427, 10.3 µM.
For the molecule `C=CCN1C[C@@H]2[C@H](OCc3ccccc3)CC[C@H]1CN2Cc1ccc(OC)cc1OC`, in experiment [2], the Activity is 20%. The half-maximal inhibitory concentration (IC50) in the experiment with RT-4 is 8.57 µM; in the experiment with DAN-G it was 4.58 µM; in [3], 11.1 µM; with MCF7 it was 5.81 µM; in the experiment on 5637 it was 4.73 µM; with A-427, 3.55 µM. This molecule had a Ki in experiment [4] of 0.4 µM. This molecule also displayed a fold change (FC) in [7] of 5.
As to `COc1ccc(CN2C[C@H]3C(c4ccccc4)CC(=O)[C@@H]2CN3Cc2ccccc2)cc1` (single isomer, unassigned; form 1), the Activity in [2] came out at 25%; in the experiment listed under Rattus norvegicus it was 0%.
As to `C=CCN1C[C@H]2[C@@H](Oc3ccccc3)CC[C@@H]1CN2Cc1ccc(OC)cc1OC`, in experiment [2], the Activity came out at 0%. Also, the IC50 in the experiment with RT-4 was 16.5 µM; in the experiment on DAN-G it was 10.9 µM; in experiment [3], greater than 20 µM; with MCF7 it was 9.09 µM; in the experiment on 5637 it was 15.2 µM; in the experiment on A-427, 6.28 µM. The Ki in experiment [4] was 5.88 µM.
In experiment [1], `COc1ccc(CN2CCN(Cc3ccccc3)[C@@H](CO)C2)cc1` returned a Ki of 0.012 µM.
